Measured values published in ChEMBL document CHEMBL1671794, “Synthesis and SAR studies on azetidine-containing dipeptides as HCMV inhibitors” (Bioorg Med Chem, 2011).
The source made the active and inactive calls. No cut-off for these calls is given here.

Key:
Human betaherpesvirus 5 = assay: Antiviral activity against human cytomegalovirus infected in HELF assessed as decrease in plaque formation after 7 days by microscopy; assay type: functional, organism-based; conditions: Human betaherpesvirus 5, HELF, 168 h
Method in brief: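 Confluent HEL fibroblasts were infected with HCMV Davis strain at 100 PFU per well. After 2 h, residual virus was removed and compound-containing medium was added in duplicate. Cells were incubated for 7 days at 37 °C, then ethanol-fixed and Giemsa-stained, and cytopathogenicity was scored microscopically.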

[1] = Cytotoxicity against HELF cells assessed as after 3 days by Coulter counting analysis; assay type: cell-based; conditions: human; for MCC at 72 h / CC50 at 72 h: HELF cells; for CC50: helf, 72 h
Method in brief: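 HEL cells were seeded at 5 × 10^3 cells/well and allowed to grow for 24 h before compound dilutions were added. After 3 days at 37 °C, cells were counted with a Coulter Counter.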

Human alphaherpesvirus 3 [2] = assay: Antiviral activity against Thymidine kinase-positive Varicella-zoster virus Oka infected in HELF assessed as virus-induced cytopathogenicity after 5 days by microscopy; assay type: functional; conditions: Human alphaherpesvirus 3, strain Oka vaccine, 120 h
Human alphaherpesvirus 3 [3] = assay: Antiviral activity against Thymidine kinase-deficient Varicella-zoster virus 07-1 infected in HELF assessed as virus-induced cytopathogenicity after 5 days by microscopy; assay type: functional, organism-based; conditions: Human alphaherpesvirus 3, 07-1, HELF, 120 h
Human respirovirus 3 = assay: Antiviral activity against parainfluenza-3 infected in african green monkey Vero cells assessed as virus-induced cytopathogenicity at 20 to 100 uM after 4 days by microscopy; assay type: functional, organism-based
Method in brief: (§1)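 Confluent cell monolayers were inoculated with 100 CCID50 of virus. After 1 h of adsorption, residual virus was removed and cultures were incubated with fivefold serial compound dilutions. Cytopathicity was scored microscopically once it was complete in the untreated infected controls.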

[4] = test system: Mammalian orthoreovirus 1; assay: Antiviral activity against reovirus-1 infected in african green monkey Vero cells assessed as virus-induced cytopathogenicity at 20 to 100 uM after 4 days by microscopy; assay type: functional, organism-based; method in brief: as §1
Sindbis virus = assay: Antiviral activity against Sindbis virus infected in african green monkey Vero cells assessed as virus-induced cytopathogenicity at 20 to 100 uM after 4 days by microscopy; assay type: functional, organism-based; method in brief: as §1
Coxsackievirus B4 = assay: Antiviral activity against coxsackievirus B4 infected in african green monkey Vero cells assessed as virus-induced cytopathogenicity at 20 to 100 uM after 4 days by microscopy; assay type: functional, organism-based; method in brief: as §1
Human alphaherpesvirus 1 = assay: Antiviral activity against Human herpesvirus 1 strain KOS infected in HELF assessed as virus-induced cytopathogenicity at 20 to 100 uM after 4 days by microscopy; assay type: functional, organism-based; method in brief: as §1
Human alphaherpesvirus 2 = assay: Antiviral activity against Human herpesvirus 2 strain G infected in HELF assessed as virus-induced cytopathogenicity at 20 to 100 uM after 4 days by microscopy; assay type: functional, organism-based; method in brief: as §1
[5] = test system: Vesicular stomatitis virus; assay: Antiviral activity against Vesicular stomatitis virus infected in HELF assessed as virus-induced cytopathogenicity at 20 to 100 uM after 4 days by microscopy; assay type: functional, organism-based
Method in brief: (§2)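 Near-confluent MDCK (influenza) or confluent HEL monolayers were inoculated with 100 CCID50 of virus. After 1-h adsorption, residual virus was removed, and cells were incubated with fivefold serial dilutions of compound. Cytopathicity was scored microscopically once untreated infected controls reached complete CPE. Minimal cytotoxic concentration was read as microscopically visible alteration of cell morphology.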

Feline coronavirus = assay: Antiviral activity against Feline coronavirus infected in CrFK assessed as virus-induced cytopathogenicity at 20 to 100 uM after 4 days by microscopy; assay type: functional, organism-based; method in brief: as §1
Influenza A virus [6] = assay: Antiviral activity against Influenza A virus infected in MDCK assessed as virus-induced cytopathogenicity at 20 to 100 uM after 4 days by microscopy; assay type: functional, organism-based; method in brief: as §2
Influenza A virus [7] = assay: Antiviral activity against Influenza A virus H3N2 infected in MDCK assessed as virus-induced cytopathogenicity at 20 to 100 uM after 4 days by microscopy; assay type: functional, organism-based; method in brief: as §2
Influenza A virus [8] = assay: Antiviral activity against Influenza A virus H1N1 infected in MDCK assessed as virus-induced cytopathogenicity at 20 to 100 uM after 4 days by microscopy; assay type: functional, organism-based; method in brief: as §2

SMILES	EC50 (Human betaherpesvirus 5)	MCC at 72 h [1]	CC50 [1]	further results
C[C@H](NC(=O)[C@@]1(Cc2ccccc2)CCN1C(=O)OCc1ccccc1)C(=O)NCc1ccccc1 (racemic)	> 4 µM	≥ 20 µM	42 µM	–
C[C@H](NC(=O)[C@]1(Cc2ccccc2)CCN1C(=O)Oc1ccccc1)C(N)=O	> 20 µM	> 100 µM	> 100 µM	IC50 (Human alphaherpesvirus 3 [2]): 69 µM; IC50 (Human alphaherpesvirus 3 [3]): 858 µM
C[C@H](NC(=O)[C@]1(Cc2ccccc2)CCN1S(=O)(=O)c1ccc2ccccc2c1)C(N)=O	> 100 µM	> 100 µM	> 100 µM	IC50 (Human alphaherpesvirus 3 [2]): > 100 µM; IC50 (Human alphaherpesvirus 3 [3]): 76.5 µM
C[C@H](NC(=O)[C@]1(Cc2ccccc2)CCN1C(=O)OCc1ccccc1)C(N)=O	32 µM	> 50 µM	50 µM	–
C[C@H](NC(=O)[C@@]1(Cc2ccccc2)CCN1C(=O)OCc1ccccc1)C(=O)NC1CCCCC1	> 20 µM	100 µM	46 µM	–
NC(=O)[C@H](CCC(=O)O)NC(=O)C1(Cc2ccccc2)CCN1C(=O)OCc1ccccc1 (mixture of isomers)	> 100 µM	> 100 µM	> 100 µM	–
NCCCC[C@H](NC(=O)C1(Cc2ccccc2)CCN1C(=O)OCc1ccccc1)C(N)=O (mixture of isomers)	> 100 µM	> 100 µM	> 100 µM	–
CC(C)CNC(=O)[C@H](C)NC(=O)[C@]1(Cc2ccccc2)CCN1C(=O)OCc1ccccc1	63 µM	> 100 µM	> 100 µM	IC50 (Human alphaherpesvirus 3 [2]): > 100 µM; IC50 (Human alphaherpesvirus 3 [3]): 64.8 µM
Nc1nc2c(ncn2COCCO)c(=O)[nH]1 [ACYCLOVIR]	–	> 1780 µM	> 1780 µM	–
C[C@H](NC(=O)[C@]1(Cc2ccccc2)CCN1C(=O)OCc1ccccc1Cl)C(N)=O	> 20 µM	> 100 µM	> 100 µM	–
CC(C)[C@H](NC(=O)[C@@]1(Cc2ccccc2)CCN1C(=O)OCc1ccccc1)C(N)=O	> 100 µM	> 100 µM	85 µM	–
Nc1nc(O)c2ncn(COC(CO)CO)c2n1 [GANCICLOVIR]	7 µM	≥ 1580 µM	580 µM	–
CC(C)CNC(=O)[C@H](C)NC(=O)[C@@]1(Cc2ccccc2)CCN1C(=O)OCc1ccccc1	> 100 µM	> 100 µM	–	–
C[C@H](NC(=O)[C@]1(Cc2ccccc2)CCN1C(=O)Oc1cccc2ccccc12)C(N)=O	45 µM	> 100 µM	> 100 µM	IC50 (Human alphaherpesvirus 3 [2]): 47.7 µM; IC50 (Human alphaherpesvirus 3 [3]): 47.7 µM
C[C@H](NC(=O)[C@]1(Cc2ccccc2)CCN1C(=O)NCc1ccccc1)C(N)=O	> 100 µM	> 100 µM	> 100 µM	–
CC(C)[C@H](NC(=O)[C@]1(Cc2ccccc2)CCN1C(=O)OCc1ccccc1)C(N)=O	–	> 100 µM	100 µM	–
NC(=O)[C@H](Cc1ccccc1)NC(=O)[C@]1(Cc2ccccc2)CCN1C(=O)OCc1ccccc1	> 20 µM	100 µM	33 µM	–

SMILES	EC50 (Human betaherpesvirus 5)	MCC at 72 h [1]	CC50 [1]	further results
C[C@H](NC(=O)[C@]1(Cc2ccccc2)CCN1C(=O)OCc1ccccc1)C(=O)NC1CCCCC1	> 100 µM	> 100 µM	> 100 µM	–
C[C@H](NC(=O)[C@@]1(Cc2ccccc2)CCN1C(=O)OCc1ccccc1)C(=O)N(C)C	> 100 µM	> 100 µM	–	–
C[C@@H](NC(=O)[C@@]1(Cc2ccccc2)CCN1C(=O)OCc1ccccc1)C(N)=O	> 100 µM	> 100 µM	> 100 µM	–
C[C@H](NC(=O)[C@]1(Cc2ccccc2)CCN1C(=O)CCc1ccccc1)C(N)=O	> 100 µM	100 µM	–	CC50 at 72 h [1]: > 100 µM
CC(C)C[C@H](NC(=O)[C@@]1(Cc2ccccc2)CCN1C(=O)OCc1ccccc1)C(N)=O	45 µM	> 100 µM	66 µM	–
C[C@H](NC(=O)[C@]1(Cc2ccccc2)CCN1C(=O)OCc1ccccc1)C(=O)NC(C)(C)C	45 µM	> 100 µM	–	IC50 (Human alphaherpesvirus 3 [3]): 62.5 µM
NC(=O)[C@H](Cc1ccccc1)NC(=O)[C@@]1(Cc2ccccc2)CCN1C(=O)OCc1ccccc1	> 20 µM	100 µM	37 µM	–
C[C@H](NC(=O)[C@H](Cc1ccccc1)NC(=O)OCc1ccccc1)C(=O)NC(C)(C)C	> 100 µM	> 100 µM	> 100 µM	–
C[C@H](NC(=O)[C@]1(Cc2ccccc2)CCN1C(=O)OCc1ccccc1)C(=O)N(C)C	> 100 µM	> 100 µM	> 100 µM	–
C[C@H](NC(=O)[C@]1(Cc2ccccc2)CCN1C(=O)OCc1ccc([N+](=O)[O-])cc1)C(N)=O	> 20 µM	100 µM	–	CC50 at 72 h [1]: > 100 µM; IC50 (Human alphaherpesvirus 3 [2]): > 100 µM; IC50 (Human alphaherpesvirus 3 [3]): 67 µM
C[C@H](NC(=O)[C@@]1(Cc2ccccc2)CCN1C(=O)OCc1ccccc1)C(=O)NC(C)(C)C (mixture of isomers)	49 µM	> 100 µM	> 100 µM	IC50 (Human alphaherpesvirus 3 [2]): 63 µM; IC50 (Human alphaherpesvirus 3 [3]): 60 µM
C[C@H](NC(=O)[C@]1(Cc2ccccc2)CCN1C(=O)OCC1c2ccccc2-c2ccccc21)C(N)=O	> 4 µM	20 µM	14 µM	Activity (Human respirovirus 3): inactive; Activity [4]: inactive; Activity (Sindbis virus): inactive; Activity (Coxsackievirus B4): inactive; Activity (Human alphaherpesvirus 1): inactive; Activity (Human alphaherpesvirus 2): inactive; Activity [5]: inactive; Activity (Feline coronavirus): inactive; Activity (Influenza A virus [6]): inactive; Activity (Influenza A virus [7]): inactive; Activity (Influenza A virus [8]): inactive
C[C@H](NC(=O)[C@]1(Cc2ccccc2)CCN1C(=O)OCc1ccccc1)C(=O)NCc1ccccc1	> 20 µM	100 µM	–	–
CC(C)C[C@H](NC(=O)[C@]1(Cc2ccccc2)CCN1C(=O)OCc1ccccc1)C(N)=O	> 20 µM	100 µM	50 µM	–
C[C@H](NC(=O)[C@]1(Cc2ccccc2)CCN1C(=O)N[C@@H](C)c1ccccc1)C(N)=O	> 100 µM	> 100 µM	> 100 µM	–
C[C@H](NC(=O)[C@H](Cc1ccccc1)NC(=O)OCc1ccccc1)C(N)=O	> 100 µM	> 100 µM	> 100 µM	–
C[C@@H](NC(=O)[C@]1(Cc2ccccc2)CCN1C(=O)OCc1ccccc1)C(N)=O	63 µM	> 100 µM	36 µM	–
